Where “and” joins values, the source holds several entries; their conditions need not be identical. Equal entries are not always repeated. Where two headings read alike, the source gives them in different places.
Legend:
heme crystallization = assay: Parasite-free colorimetric heme crystallization inhibition; assay type: biochemical; settings: molar equivalents of compound to heme
J774 = assay: Cytotoxicity against uninfected J774 cells; assay type: cell-based; settings: read-out: Cytotoxicity IC50 J774
P. falciparum (3D7) [1] = assay: P. falciparum 3D7 proliferation; assay type: cell-based, Plasmodium falciparum
[2] = tested on: P. falciparum Dd2 (chloroquine-resistant); assay: P. falciparum Dd2 antiplasmodial activity; assay type: cell-based, Plasmodium falciparum; settings: read-out: Antiplasmodial activity IC50 Dd2
Vero = assay: Cytotoxicity against uninfected Vero cells; assay type: cell-based; settings: for IC50: read-out: Cytotoxicity IC50 Vero, uninfected Vero cells
[3] = Spectrophotometric titration of Fe; assay type: binding
In short: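 Heme (Fe(III)PPIX) titrated with test compound from 1:1 to 16:1 mol equiv compound:heme at 23 °C in 40 % DMSO, 20 mM HEPES, pH 7.4. Soret-band and Q-band absorbance recorded after each addition. Spectra corrected for dilution by subtracting a reference cell.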

HepG2 = assay: Cytotoxicity against uninfected HepG2 cells; assay type: cell-based; settings: read-out: Cytotoxicity IC50 HepG2
[4] = tested on: P. falciparum HB3 (chloroquine-sensitive); assay: P. falciparum HB3 antiplasmodial activity; assay type: cell-based, Plasmodium falciparum; settings: read-out: Antiplasmodial activity IC50 HB3
[5] = tested on: P. falciparum HB3 (chloroquine-sensitive); settings: read-out: Antiplasmodial activity IC50 HB3, ref Hawley et al. [30]; cited from earlier work
P. falciparum (3D7) [6] = settings: read-out: Antiplasmodial activity IC50 3D7, ref Hawley et al. [30]; cited from earlier work
[7] = read-out: Antiplasmodial activity IC50 3D7, 3D7, chloroquine-sensitive
[8] = read-out: P. falciparum (3D7) IC50, 3D7 strain

Which results are given for 18-acetylbromophycolide A [Compound 7]?
Heme crystallization IC50 (heme crystallization): 2.0 mol equiv and 2.0 ± 0.15 mol equiv; IC50 (J774): 24700 nM; IC50 (P. falciparum (3D7) [1]; [7]): 241 ± 52 nM; IC50 (P. falciparum (3D7) [1]; [8]): 240 nM; IC50 [2]: 304 ± 8.4 nM; IC50 (Vero): 74000 nM; fold increase in activity for P. falciparum parasites over mammalian (Vero) cells (Vero; selectivity P. falciparum vs Vero): 300 fold; decrease in Soret band (λ 402 nm) absorbance of Fe^IIIPPIX upon titration ([3]; 40 % DMSO, 20 mM HEPES, pH 7.4): 25%; IC50 (HepG2): 38500 nM; IC50 [4]: 431 ± 25 nM

Which “Heme crystallization IC50” value (heme crystallization) does the source give for `CCN(CC)Cc1cc(Nc2ccnc3cc(Cl)ccc23)ccc1O` [AMQ, amodiaquine, reference compound] here?
The value was 1.2 ± 0.19 mol equiv.

What about the “Heme crystallization IC50” value (heme crystallization; listed as amodiaquine) of the same compound?
The value was 1.2 mol equiv.

What about the IC50 [5] of the same compound?
The IC50 was 8.5 nM.

And the IC50 (P. falciparum (3D7) [6])?
Its IC50 is 7.8 nM.

Which “Heme crystallization IC50” value (heme crystallization) does the source give for `CC1=C2Cc3cc(ccc3O)C(=O)O[C@H](C(C)(C)Br)CC[C@](C)(O)[C@H](Br)CC[C@]2(C)[C@@H](Br)CC1` [Compound 1, bromophycolide A] here?
The value was 2.5 mol equiv and 2.5 ± 0.13 mol equiv.

What about the IC50 (J774) of the same compound?
The IC50 was 19000 nM.

What about the IC50 (P. falciparum (3D7) [1]; [7]) of the same compound?
Its IC50 is 499 ± 51 nM.

What about the IC50 (P. falciparum (3D7) [1]; [8]) of the same compound?
Its IC50 is 500 nM.

And the IC50 [2]?
The IC50 was 377 ± 92 nM.

And the IC50 (Vero)?
The IC50 was 34600 nM.

And the “association constant log K of Fe^IIIPPIX–compound complex” value ([3]; 1:1 complexation model, 40 % DMSO, 20 mM HEPES, pH 7.4)?
The value was 4.52 ± 0.18.

And the “decrease in Soret band (λ 402 nm) absorbance of Fe^IIIPPIX upon titration” value ([3]; 40 % DMSO, 20 mM HEPES, pH 7.4)?
Its value is 45%.

What about the “binding concentration at half-maximum” value ([3]; spectrophotometric titration experiment) of the same compound?
The value was 25 µM.

And the IC50 (HepG2)?
The IC50 was 21300 nM.

What about the IC50 [4] of the same compound?
The IC50 was 493 ± 44 nM.

For `CC1=C2Cc3cc(ccc3O)C(=O)O[C@H](C(C)(C)O)CC[C@](C)(O)[C@H](Br)CC[C@]2(C)[C@@H](Br)CC1` [Compound 2, bromophycolide C], which IC50 (P. falciparum (3D7) [1]; [8]) is on record?
The IC50 was 56000 nM.

For `C=C(C)[C@@H]1CC[C@](C)(O)[C@H](Br)CC[C@@]2(C)[C@H](Cc3cc(ccc3O)C(=O)O1)C(=C)CC[C@@H]2Br` [Compound 4, bromophycolide E], which IC50 (P. falciparum (3D7) [1]; [8]) is on record?
The IC50 was 820 nM.

With `C=C(C)[C@@H]1CCC(C)(O)[C@H](Br)CC[C@@]2(C)C(=C(C)CC[C@@H]2Br)Cc2cc(ccc2O)C(=O)O1` (stereo partly shown) [Compound 5, bromophycolide M] as the compound, how does the IC50 (P. falciparum (3D7) [1]; [8]) read?
Its IC50 is 550 nM.

With bromophycolide D [Compound 3] as the compound, how does the IC50 (P. falciparum (3D7) [1]; [8]) read?
The IC50 was 350 nM.

With debromophycolide A [Compound 6] as the compound, how does the “P. falciparum (3D7) IC50” value (P. falciparum (3D7) [1]; 3D7 strain) read?
The value was “completely inactive”.

What about the IC50 (P. falciparum (3D7) [1]; [8]) of the same compound?
The IC50 was greater than 100000 nM.

— paper PMC3381860 (Chemmedchem, 2011)
